In test [1] the test system is SF-268. Description: Cytotoxicity against human SF268 cells after 4 days by MTT assay. Conditions: SF-268, 96 h. Format: cell-based. The method in brief: (§1)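 Cell lines from the National Cancer Institute, grown in RPMI-1640 with 10% FBS and 2 mM L-glutamine at 37 °C, 5% CO2. Seeded 5000 cells/well with compound half-log serially diluted (0.316 mM to 0.1 pM). Incubated 4 days. Viability read by MTT. IC50 from dose-response fit of OD data.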
(Tetrazolium assays rely on reduction of a dye to a coloured formazan, in cell work by metabolically active cells.)

Test [2] deals with NCI-H460. Description: Cytotoxicity against human NCI-H460 cells after 4 days by MTT assay. Format: cell-based. As to conditions: NCI-H460, 96 h. In outline: as §1
In test [3] the test system is MCF7. Description: Cytotoxicity against human MCF7 cells after 4 days by MTT assay. Type of test: cell-based. Conditions: MCF7, 96 h. In outline:
as §1

The target of test [4] is T1, 4,4'-diapophytoene synthase (Staphylococcus aureus, UniProt A9JQL9).
T1 sequence (A9JQL9 whole entry): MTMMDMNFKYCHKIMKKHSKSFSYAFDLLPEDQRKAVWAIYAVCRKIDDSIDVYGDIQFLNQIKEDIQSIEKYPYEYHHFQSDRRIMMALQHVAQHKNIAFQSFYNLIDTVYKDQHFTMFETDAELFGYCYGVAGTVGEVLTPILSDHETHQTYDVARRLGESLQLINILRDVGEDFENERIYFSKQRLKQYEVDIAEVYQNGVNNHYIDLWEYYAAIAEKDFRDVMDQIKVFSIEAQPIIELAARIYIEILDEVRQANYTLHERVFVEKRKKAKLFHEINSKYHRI
Description: Inhibition of Staphylococcus aureus histidine tagged dehydrosqualene synthase expressed in Escherichia coli BL21 (DE3) cells by continuous spectrophotometric assay. The method in brief:
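His-tagged CrtM purified on Ni-NTA. Compounds were preincubated with 2 μg enzyme for 30 min at 20 °C. Phosphate release was followed continuously by a coupled spectrophotometric assay. IC50 came from a dose-response fit, and Ki was derived from IC50, substrate concentration and the CrtM kinetic constant.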

Test [5] deals with Staphylococcus aureus. Description: Inhibition of staphyloxanthin biosynthesis in Staphylococcus aureus isolate Pig1 after 72 hrs by spectrophotometry. Conditions: isolate Pig1, PIG1, 72 h. Type of test: functional, organism-based. The method in brief: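 Bacteria were grown in Todd-Hewitt broth with compound for 72 h, in duplicate. Cells were then centrifuged and washed twice in PBS. Pigment was extracted with MeOH and read by OD at 450 nm. IC50 came from a dose-response fit of the OD data.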

In test [6] the target is T2, Squalene synthase (Homo sapiens, UniProt P37268).
T2 sequence (P37268 whole entry): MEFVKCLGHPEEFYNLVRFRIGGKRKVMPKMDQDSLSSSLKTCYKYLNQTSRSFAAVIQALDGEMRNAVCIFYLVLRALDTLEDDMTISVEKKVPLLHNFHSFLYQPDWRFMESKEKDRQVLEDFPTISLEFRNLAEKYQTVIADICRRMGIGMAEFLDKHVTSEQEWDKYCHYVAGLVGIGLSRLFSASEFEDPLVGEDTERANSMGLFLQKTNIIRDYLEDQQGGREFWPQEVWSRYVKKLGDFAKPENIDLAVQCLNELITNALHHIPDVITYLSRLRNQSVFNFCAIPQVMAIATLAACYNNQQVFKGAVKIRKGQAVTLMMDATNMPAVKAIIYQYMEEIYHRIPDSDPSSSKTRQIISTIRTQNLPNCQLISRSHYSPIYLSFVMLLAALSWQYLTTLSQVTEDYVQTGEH
Description: Inhibition of human recombinant squalene synthase expressed in Escherichia coli cells assessed as conversion of [3H]FPP to squalene by liquid scintillation.

`CC(C)(C(=O)NCCCc1cccc(Oc2ccccc2)c1)P(=O)(O)O`: the concentration for half-maximal inhibition (IC50) in test [1] was more than 300 µM; in test [2], more than 300 µM; in test [3] it was more than 300 µM; in test [5], more than 500 µM; in test [6], 0.52 µM. Moreover, the Ki in test [4] amounted to 0.96 µM.
On to `O=C(CCCCc1cccc(Oc2ccccc2)c1)CP(=O)(O)O`, for which the concentration for half-maximal inhibition (IC50) in test [2] amounted to 191 µM; in test [3], 135 µM; in test [5], 28 µM; in test [6], 20 µM. Also, the Ki in test [4] was more than 7 µM.
Regarding `O=C(CP(=O)(O)O)NCCCc1cccc(Oc2ccc(Cl)c(Cl)c2)c1`, the 50% inhibitory concentration (IC50) in test [1] is more than 300 µM; in test [2], more than 300 µM; in test [3] it was more than 300 µM; in test [5], 0.04 µM; in test [6], 0.74 µM. This compound showed a Ki in test [4] of 0.03 µM.
With `O=C(CP(=O)([O-])[O-])NCCCc1cccc(Oc2ccccc2)c1.[K+].[K+]`, the IC50 was more than 300 µM in test [1]; more than 300 µM in test [2]; more than 300 µM in test [3]; 0.008 µM in test [5]; 0.53 µM in test [6].
For the compound `O=C(NO)C(CCCc1cccc(Oc2ccccc2)c1)P(=O)(O)O` (stereo not drawn), the half-inhibitory concentration (IC50) in test [1] is more than 300 µM; in test [2], more than 300 µM; in test [3] it was more than 300 µM; in test [5], 4.2 µM; in test [6], 0.3 µM. Also, the inhibitory constant (Ki) in test [4] was found to be 4.1 µM.
As for `O=C(CP(=O)(O)O)NCCCCc1cccc(Oc2ccccc2)c1`, the concentration for half-maximal inhibition (IC50) was more than 300 µM in test [1]; more than 300 µM in test [2]; more than 300 µM in test [3]; 35 µM in test [5]; more than 30 µM in test [6]. Further, the Ki in test [4] was 5.3 µM.
For the compound `O=C(CP(=O)(O)O)OCCCc1cccc(Oc2ccccc2)c1`, the IC50 in test [2] is 86 µM; in test [3], 69 µM; in test [5], more than 500 µM; in test [6] it was more than 30 µM. This compound also displayed an inhibitory constant (Ki) in test [4] of 5.7 µM.
As for `O=C(CS(=O)(=O)O)NCCCc1cccc(Oc2ccccc2)c1`, the IC50 in test [1] was more than 300 µM; in test [2], more than 300 µM; in test [3], more than 300 µM; in test [5], 15 µM; in test [6] it was more than 30 µM. Moreover, the Ki in test [4] is 0.81 µM.
On to `O=C(CP(=O)(O)O)N(O)CCCc1cccc(Oc2ccc(Cl)c(Cl)c2)c1`, for which the IC50 in test [1] is more than 300 µM; in test [2], more than 300 µM; in test [3], more than 300 µM; in test [5] it was 0.042 µM; in test [6], 1.6 µM. For the same compound, in test [4], the Ki was 0.32 µM.
As for `O=C(CP(=O)(O)O)N(O)CCCc1cccc(Oc2ccccc2)c1`, the IC50 was more than 300 µM in test [1]; more than 300 µM in test [2]; more than 300 µM in test [3]; 0.11 µM in test [5]; 30 µM in test [6]. The Ki in test [4] was 0.32 µM.
Consider `CN(CCCc1cccc(Oc2ccccc2)c1)C(=O)CP(=O)(O)O`, for which the IC50 in test [1] is more than 300 µM; in test [2], more than 300 µM; in test [3], more than 300 µM; in test [5], 8.6 µM; in test [6], 1 µM. For the same compound, in test [4], the affinity corresponds to a Ki of 0.91 µM.
Turning to `O=C(CP(=O)(O)O)NCCCc1cccc(Oc2ccc(Cl)cc2)c1`, the IC50 in test [1] was more than 300 µM; in test [2] it was more than 300 µM; in test [3], more than 300 µM; in test [5] it was 0.028 µM; in test [6], 1.1 µM. This compound also had a Ki in test [4] of 0.07 µM.
Regarding `O=C(CP(=O)(O)O)NCCCc1ccc(-c2ccccc2)cc1`, the IC50 in test [1] is more than 300 µM; in test [2], more than 300 µM; in test [3], more than 300 µM; in test [5] it was 5 µM; in test [6], more than 30 µM. Besides, in test [4], the affinity, expressed as Ki, was 0.81 µM.
As to `O=P(O)(O)CS(=O)(=O)NCCCc1cccc(Oc2ccccc2)c1`, the IC50 is more than 300 µM in test [1]; more than 300 µM in test [2]; more than 300 µM in test [3]; more than 500 µM in test [5]; more than 30 µM in test [6]. Besides, the Ki in test [4] was more than 7 µM.
Consider `O=C(O)CC(=O)NCCCc1cccc(Oc2ccccc2)c1`, for which the concentration for half-maximal inhibition (IC50) in test [1] was 306 µM; in test [2] it was 306 µM; in test [3], 283 µM; in test [5], 200 µM; in test [6] it was more than 30 µM. Further, in test [4], the inhibition constant Ki was more than 7 µM.
With `O=C(CP(=O)(O)O)NCCc1cccc(Oc2ccccc2)c1`, the IC50 in test [1] is more than 300 µM; in test [2] it was more than 300 µM; in test [3], more than 300 µM; in test [5], 3 µM; in test [6], 6.2 µM. In addition, the Ki in test [4] is 1.5 µM.
Take `Cc1ccc(-c2ccc(CCCN(O)C(=O)CP(=O)(O)O)cc2)cc1`: the IC50 in test [2] is 284 µM; in test [3], 266 µM; in test [5], 4.1 µM; in test [6], more than 30 µM. In test [4], the Ki is more than 7 µM.

In general, IC50 refers to the concentration at which inhibition is half-maximal. One may read the Ki as a measure of affinity in units of concentration, obtained from inhibition or displacement. A low value points to higher affinity.

Source of the values: ChEMBL document CHEMBL1136952, “Inhibition of staphyloxanthin virulence factor biosynthesis in Staphylococcus aureus: in vitro, in vivo, and crystallographic results” (J Med Chem, 2009).
